Assay [1] has as its system Staphylococcus aureus. Put plainly: Antibacterial activity against Staphylococcus aureus ATCC 25923 after 18 hrs by macro broth dilution assay. The assay is classed as functional. The settings on record: for MIC: Staphylococcus aureus, ATCC 25923, 18 h. The essentials:
(§1)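 Compounds dissolved in 50% DMSO–water at 400 (stock); fourfold dilution with medium and inoculum gives 100 top concentration in first tube (12.5% DMSO, not scored). Inoculum: 4–5 colonies from overnight Tryptic Soy Agar in saline to 0.5 McFarland, diluted 1:100 in MHB (10⁶ CFU/ml); 1 mL added to 1 mL compound dilution in MHB. 35 °C, 18 h; MIC read. Agar diffusion pre-screen first.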

For assay [2], the system named is Staphylococcus aureus. Put plainly: Antibacterial activity against methicillin-resistant Staphylococcus aureus ATCC 43300 after 18 hrs by macro broth dilution assay. The assay is classed as functional. The conditions noted are these: for MIC: Staphylococcus aureus, ATCC 43300, 18 h. The essentials: as §1
Background: Broth dilution looks for growth in wells or tubes with falling amounts of substance.

The structures appear in SMILES notation. ≈ marks a conversion by molar mass, not a printed value.

A word on the MIC: it is the lowest concentration found to suppress growth. Low values mean greater potency, high ones weaker potency. As to `Clc1ccc(Oc2ccccc2Nc2nc3cc(Cl)ccc3[nH]2)cc1`, in the assay with Staphylococcus aureus [1], the “log(1/C)” value is 5.38 and the minimal inhibitory concentration (MIC) worked out at 1.56 µg/mL (≈ 4.21 µM). The molecule also yielded an MIC against Staphylococcus aureus [2] of 1.56 µg/mL (≈ 4.21 µM).
On to `Clc1ccc2[nH]c(Nc3ccc(Br)cc3)nc2c1`, for which the “log(1/C)” value in the assay on Staphylococcus aureus [1] stood at 5.31; with Staphylococcus aureus [2], 5.62. Also, the minimal inhibitory concentration (MIC) is 1.56 µg/mL (≈ 4.84 µM) in the assay on Staphylococcus aureus [1] and 0.78 µg/mL (≈ 2.42 µM) in the assay on Staphylococcus aureus [2].
Consider `Clc1ccc(Nc2nc3cc(Cl)ccc3[nH]2)cc1`, for which, in the assay on Staphylococcus aureus [1], the “log(1/C)” value came to 4.95 and the minimum inhibitory concentration (MIC) is 3.12 µg/mL (≈ 11.2 µM). In the assay with Staphylococcus aureus [2], the “log(1/C)” value is 5.25 and inhibition of growth (MIC) required 1.56 µg/mL (≈ 5.61 µM).
As for `Fc1ccc(Nc2nc3cc(Cl)ccc3[nH]2)cc1Cl`, in the assay on Staphylococcus aureus [1], the “log(1/C)” value is on record as 5.28 and 1.56 µg/mL (≈ 5.27 µM) was the least that counted as inhibitory (MIC). In the assay on Staphylococcus aureus [2], this molecule displayed an MIC of 1.56 µg/mL (≈ 5.27 µM).
In the case of `FC(F)(F)c1ccc(Cl)c(Nc2nc3cc(Cl)ccc3[nH]2)c1`, the “log(1/C)” value in the assay with Staphylococcus aureus [1] is on record as 5.65. For the same molecule, the MIC in the assay with Staphylococcus aureus [1] and in the assay with Staphylococcus aureus [2] was 0.78 µg/mL (≈ 2.25 µM) in each case.
Turning to `Clc1ccc(Nc2nc3cc(I)ccc3[nH]2)cc1Cl`, in the assay on Staphylococcus aureus [1], the “log(1/C)” value is given as 5.71 and the lowest concentration to inhibit growth (MIC) was 0.78 µg/mL (≈ 1.93 µM). Besides, the minimum inhibitory concentration (MIC) with Staphylococcus aureus [2] came to 0.78 µg/mL (≈ 1.93 µM).
As to `Nc1ccc2[nH]c(Nc3ccc(Cl)c(Cl)c3)nc2c1`, in the assay with Staphylococcus aureus [1], the “log(1/C)” value was found to be 4.07 and the minimum inhibitory concentration (MIC) stood at 25 µg/mL (≈ 85.3 µM). Also, in the assay with Staphylococcus aureus [2], the “log(1/C)” value is given as 3.77 and 50 µg/mL (≈ 171 µM) was the least that counted as inhibitory (MIC).
Take `Clc1ccc(Nc2nc3cc(Cl)ccc3[nH]2)c(Cl)c1`: in the assay with Staphylococcus aureus [1], the “log(1/C)” value was determined as 5.9 and the MIC came to 0.39 µg/mL (≈ 1.25 µM). This molecule registered an MIC in the assay with Staphylococcus aureus [2] of 0.39 µg/mL (≈ 1.25 µM).
As to `FC(F)(F)c1cccc(Nc2nc3cc(Cl)ccc3[nH]2)c1`, in the assay with Staphylococcus aureus [1], the “log(1/C)” value is 5.9 and the MIC was 0.39 µg/mL (≈ 1.25 µM). In the assay on Staphylococcus aureus [2], the “log(1/C)” value came out at 5.3 and the MIC is 1.56 µg/mL (≈ 5 µM).
As to `Fc1cc(F)cc(Nc2nc3cc(Cl)ccc3[nH]2)c1`, in the assay with Staphylococcus aureus [1], the “log(1/C)” value was found to be 5.25 and the MIC was 1.56 µg/mL (≈ 5.58 µM). In the assay on Staphylococcus aureus [2], it took 1.56 µg/mL (≈ 5.58 µM) to inhibit growth (MIC).
Take `Fc1ccc2[nH]c(Nc3ccc(Cl)c(Cl)c3)nc2c1`: in the assay on Staphylococcus aureus [1], the “log(1/C)” value is 5.28 and the minimal inhibitory concentration (MIC) amounted to 1.56 µg/mL (≈ 5.27 µM). Moreover, the MIC in the assay on Staphylococcus aureus [2] was determined as 1.56 µg/mL (≈ 5.27 µM).
As to `Clc1cc(Cl)cc(Nc2nc3cc(Cl)ccc3[nH]2)c1`, the “log(1/C)” value with Staphylococcus aureus [1] is given as 5.9. The minimal inhibitory concentration (MIC) in the assay on Staphylococcus aureus [1] and in the assay on Staphylococcus aureus [2] was 0.39 µg/mL (≈ 1.25 µM) in each case.
`CC1(C)S[C@@H]2[C@H](NC(=O)[C@H](N)c3ccccc3)C(=O)N2[C@H]1C(=O)OCOC(=O)[C@@H]1N2C(=O)C[C@H]2S(=O)(=O)C1(C)C` [SULTAMICILLIN]: the MIC is 0.78 µg/mL (≈ 1.31 µM) against Staphylococcus aureus [1] and 25 µg/mL (≈ 42 µM) against Staphylococcus aureus [2].
Take `O=[N+]([O-])c1ccc2[nH]c(Nc3ccc(Cl)cc3)nc2c1`: in the assay on Staphylococcus aureus [1], the “log(1/C)” value stood at 5.27 and the MIC is 1.56 µg/mL (≈ 5.4 µM). In the assay on Staphylococcus aureus [2], this molecule came in with an MIC of 1.56 µg/mL (≈ 5.4 µM).
For `O=[N+]([O-])c1ccc2[nH]c(Nc3ccc(Cl)c(Cl)c3)nc2c1`, in the assay with Staphylococcus aureus [1], the “log(1/C)” value came to 5.62 and the MIC turned out to be 0.78 µg/mL (≈ 2.41 µM). Also, in the assay with Staphylococcus aureus [2], the “log(1/C)” value was 5.32 and inhibition of growth (MIC) required 1.56 µg/mL (≈ 4.83 µM).
Take `Clc1ccc2[nH]c(Nc3ccc(Cl)c(Cl)c3)nc2c1`: in the assay with Staphylococcus aureus [1], the “log(1/C)” value is given as 5.9 and the minimal inhibitory concentration (MIC) was found to be 0.39 µg/mL (≈ 1.25 µM). The molecule further registered a minimum inhibitory concentration (MIC) with Staphylococcus aureus [2] of 0.39 µg/mL (≈ 1.25 µM).
In the case of `Fc1cccc(Nc2nc3cc(Cl)ccc3[nH]2)c1`, the “log(1/C)” value in the assay on Staphylococcus aureus [1] is 4.62. The MIC with Staphylococcus aureus [1] and in the assay with Staphylococcus aureus [2] was 6.25 µg/mL (≈ 23.9 µM) each time.
`Clc1ccc(Nc2nc3cc(Cl)c(Cl)cc3[nH]2)cc1Cl`: in the assay on Staphylococcus aureus [1], the “log(1/C)” value is given as 5.95 and the MIC amounted to 0.39 µg/mL (≈ 1.12 µM). It took 0.39 µg/mL (≈ 1.12 µM) to inhibit growth against Staphylococcus aureus [2] (MIC).
Take `Fc1ccc(Nc2nc3cc(Cl)ccc3[nH]2)cc1`: the “log(1/C)” value in the assay on Staphylococcus aureus [1] is 4.92; in the assay on Staphylococcus aureus [2], 4.32. In addition, the minimum inhibitory concentration (MIC) is 3.12 µg/mL (≈ 11.9 µM) in the assay on Staphylococcus aureus [1] and 12.5 µg/mL (≈ 47.8 µM) against Staphylococcus aureus [2].
Consider `Clc1ccc(Nc2nc3ccccc3[nH]2)cc1Cl`, for which, in the assay with Staphylococcus aureus [1], the “log(1/C)” value was 4.95 and 3.12 µg/mL (≈ 11.2 µM) was the least that counted as inhibitory (MIC). In addition, in the assay on Staphylococcus aureus [2], the “log(1/C)” value is reported as 4.65 and the minimal inhibitory concentration (MIC) was determined as 6.25 µg/mL (≈ 22.5 µM).
In the same order, the values of `[N-]=[N+]=Nc1ccc(Nc2nc3cc(Cl)ccc3[nH]2)cc1` are 4.96, 3.12 µg/mL (≈ 11 µM), 4.66 and 6.25 µg/mL (≈ 22 µM).
Turning to `Cc1cc2[nH]c(Nc3ccc(Cl)c(Cl)c3)nc2cc1Cl`, the “log(1/C)” value with Staphylococcus aureus [1] is reported as 5.92. Also, the MIC with Staphylococcus aureus [1] and against Staphylococcus aureus [2] was 0.39 µg/mL (≈ 1.19 µM) each time.
`COc1ccc(Nc2nc3cc(Cl)ccc3[nH]2)cc1`: in the assay with Staphylococcus aureus [1], the “log(1/C)” value came out at 3.74 and the MIC was determined as 50 µg/mL (≈ 183 µM). For the same molecule, the MIC against Staphylococcus aureus [2] is 50 µg/mL (≈ 183 µM).
In the case of `Clc1ccc(Nc2nc3cc(Cl)c(Cl)cc3[nH]2)cc1`, in the assay on Staphylococcus aureus [1], the “log(1/C)” value is given as 5.9 and the MIC stood at 0.39 µg/mL (≈ 1.25 µM). In the assay with Staphylococcus aureus [2], the minimum inhibitory concentration (MIC) amounted to 0.39 µg/mL (≈ 1.25 µM).
As for `FC(F)(F)Oc1ccc(Nc2nc3cc(Cl)ccc3[nH]2)cc1`, the “log(1/C)” value in the assay on Staphylococcus aureus [1] came out at 5.62. The MIC in the assay on Staphylococcus aureus [1] and with Staphylococcus aureus [2] was 0.78 µg/mL (≈ 2.38 µM) in each case.
Regarding `FC(F)(F)c1cc(Nc2nc3cc(Cl)ccc3[nH]2)ccc1Cl`, in the assay on Staphylococcus aureus [1], the “log(1/C)” value came out at 5.95 and the MIC came out at 0.39 µg/mL (≈ 1.13 µM). In the assay with Staphylococcus aureus [2], this molecule registered an MIC of 0.39 µg/mL (≈ 1.13 µM).
On to `COC(=O)c1ccc2[nH]c(Nc3ccc(Cl)c(Cl)c3)nc2c1`, for which, in the assay on Staphylococcus aureus [1], the “log(1/C)” value came out at 5.34 and the MIC turned out to be 1.56 µg/mL (≈ 4.64 µM). Moreover, in the assay with Staphylococcus aureus [2], the “log(1/C)” value is 5.64 and the MIC turned out to be 0.78 µg/mL (≈ 2.32 µM).
In the same order, the values of `Clc1ccc(Nc2nc3cc(Br)ccc3[nH]2)cc1Cl` are 6.55, 0.095 µg/mL (≈ 0.266 µM), 6.28 and 0.19 µg/mL (≈ 0.532 µM).
Regarding `N#Cc1ccc2[nH]c(Nc3ccc(Cl)c(Cl)c3)nc2c1`, in the assay on Staphylococcus aureus [1], the “log(1/C)” value amounted to 5.28 and the MIC came out at 1.56 µg/mL (≈ 5.15 µM). Further, in the assay with Staphylococcus aureus [2], the MIC was determined as 1.56 µg/mL (≈ 5.15 µM).
As for `FC(F)(F)c1ccc(Nc2nc3cc(Cl)ccc3[nH]2)cc1`, in the assay with Staphylococcus aureus [1], the “log(1/C)” value was determined as 5.9 and it took 0.39 µg/mL (≈ 1.25 µM) to inhibit growth (MIC). The molecule further came in with a minimum inhibitory concentration (MIC) against Staphylococcus aureus [2] of 0.39 µg/mL (≈ 1.25 µM).
For `FC(F)(F)c1ccc2[nH]c(Nc3ccc(Cl)c(Cl)c3)nc2c1`, in the assay on Staphylococcus aureus [1], the “log(1/C)” value amounted to 6.26 and the minimal inhibitory concentration (MIC) amounted to 0.19 µg/mL (≈ 0.549 µM). In the assay on Staphylococcus aureus [2], this molecule came in with an MIC of 0.19 µg/mL (≈ 0.549 µM).
For the molecule `Fc1ccc(Nc2nc3cc(Cl)ccc3[nH]2)c(F)c1`, in the assay on Staphylococcus aureus [1], the “log(1/C)” value is given as 4.35 and the MIC amounted to 12.5 µg/mL (≈ 44.7 µM). Further, in the assay on Staphylococcus aureus [2], the “log(1/C)” value is given as 4.65 and inhibition of growth (MIC) required 6.25 µg/mL (≈ 22.3 µM).
In the case of `CC1(C)S[C@@H]2[C@H](NC(=O)[C@H](N)c3ccccc3)C(=O)N2[C@H]1C(=O)O` [AMPICILLIN], the minimum inhibitory concentration (MIC) worked out at 0.78 µg/mL (≈ 2.23 µM) in the assay with Staphylococcus aureus [1] and 25 µg/mL (≈ 71.5 µM) against Staphylococcus aureus [2].

The values are drawn from ChEMBL document CHEMBL1156701, “Synthesis, potent anti-staphylococcal activity and QSARs of some novel 2-anilinobenzazoles” (2008).
